Experiments:
Rattus norvegicus [1] = species: Rattus norvegicus; experiment: Tested for biodistribution of compound at 60 min in rat blood; format: ADME, organism-based; details: in vivo, 1 h
Rattus norvegicus [2] = species: Rattus norvegicus; experiment: Tested for biodistribution of compound at 60 min in rat brain; format: ADME, organism-based; details: in vivo, 1 h
Rattus norvegicus [3] = species: Rattus norvegicus; experiment: Tested for biodistribution of compound at 60 min in rat heart; format: ADME, organism-based; details: in vivo, 1 h
Rattus norvegicus [4] = species: Rattus norvegicus; experiment: Tested for biodistribution of compound at 60 min in rat l intestine; format: ADME, organism-based; details: in vivo, 1 h
Rattus norvegicus [5] = species: Rattus norvegicus; experiment: Tested for biodistribution of compound at 60 min in rat muscle; format: ADME, organism-based, Muscle tissue; details: in vivo, 1 h
Rattus norvegicus [6] = species: Rattus norvegicus; experiment: Tested for biodistribution of compound at 60 min in rat s. intestine; format: ADME, organism-based; details: in vivo, 1 h
Rattus norvegicus [7] = species: Rattus norvegicus; experiment: Tested for biodistribution of compound at 5 min in rat blood; format: ADME, organism-based; details: in vivo
Rattus norvegicus [8] = species: Rattus norvegicus; experiment: Tested for biodistribution of compound at 5 min in rat brain; format: ADME, organism-based; details: in vivo
Rattus norvegicus [9] = species: Rattus norvegicus; experiment: Tested for biodistribution of compound at 5 min in rat heart; format: ADME, organism-based; details: in vivo
Rattus norvegicus [10] = species: Rattus norvegicus; experiment: Tested for biodistribution of compound at 5 min in rat liver; format: ADME, organism-based; details: in vivo
Rattus norvegicus [11] = species: Rattus norvegicus; experiment: Tested for biodistribution of compound at 5 min in rat spleen; format: ADME, organism-based; details: in vivo
Rattus norvegicus [12] = species: Rattus norvegicus; experiment: Tested for biodistribution of compound at 5 min in rat stomach; format: ADME, organism-based; details: in vivo
Mus musculus [13] = species: Mus musculus; experiment: Tested for biodistribution of compound at 60 min in mice blood; format: ADME, organism-based; details: in vivo, 1 h
In short: (§1)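 Male Swiss albino mice, at least five per group, received HPLC-purified 99mTc complex by tail vein. The complex was reconstituted in 50% methanol (0.1 mL, 2-3 μCi). Mice were killed by cardiectomy under light ether at 1-60 min pi. Organs were weighed and γ-counted against a 1% injected-dose standard to give % dose/organ. Blood and muscle were taken as 7% and 43% of body weight.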

Mus musculus [14] = species: Mus musculus; experiment: Tested for biodistribution of compound at 60 min in mice brain; format: ADME, organism-based; details: in vivo, 1 h; in short: as §1
Mus musculus [15] = species: Mus musculus; experiment: Tested for biodistribution of compound at 60 min in mice kidney; format: ADME, organism-based; details: in vivo, 1 h; in short: as §1
Mus musculus [16] = species: Mus musculus; experiment: Tested for biodistribution of compound at 60 min in mice liver; format: ADME, organism-based; details: in vivo, 1 h; in short: as §1
Mus musculus [17] = species: Mus musculus; experiment: Tested for biodistribution of compound at 60 min in mice muscle; format: ADME, organism-based, Muscle tissue; details: in vivo, 1 h; in short: as §1
Mus musculus [18] = species: Mus musculus; experiment: Tested for biodistribution of compound at 60 min in mice spleen; format: ADME, organism-based; details: in vivo, 1 h; in short: as §1
Mus musculus [19] = species: Mus musculus; experiment: Tested for biodistribution of compound at 60 min in mice stomach; format: ADME, organism-based; details: in vivo, 1 h; in short: as §1
Rattus norvegicus [20] = species: Rattus norvegicus; experiment: Tested for biodistribution of compound at 10 min in rat liver; format: ADME, organism-based; details: in vivo
In short: (§2)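 Wistar rats under ether anesthesia were dosed through the femoral vein with 0.1 mL of 99mTc complex (3-6 μCi) and dissected 5-60 min pi. Tissue radioactivity was γ-counted against a 1% injected-dose standard and expressed as % dose/organ. Blood and muscle were calculated from sample weight assuming 7% and 43% of body weight.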

Rattus norvegicus [21] = species: Rattus norvegicus; experiment: Tested for biodistribution of compound at 10 min in rat s. intestine; format: ADME, organism-based; details: in vivo; in short: as §2
Mus musculus [22] = species: Mus musculus; experiment: Tested for biodistribution of compound at 30 min in mice blood; format: ADME, organism-based; details: in vivo, 0.5 h
In short: (§3)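 Male Swiss albino mice, at least five per group, received 0.1 mL (2-3 μCi) of HPLC-purified 99mTc complex reconstituted in 50% methanol by tail vein. They were killed by cardiectomy under light ether anesthesia at set times (1-60 min pi). Organs were weighed and γ-counted against a 1% injected-dose standard to give % dose/organ. Blood and muscle were taken as 7% and 43% of body weight.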

Mus musculus [23] = species: Mus musculus; experiment: Tested for biodistribution of compound at 30 min in mice heart; format: ADME, organism-based; details: in vivo, 0.5 h; in short: as §3
Mus musculus [24] = species: Mus musculus; experiment: Tested for biodistribution of compound at 30 min in mice intestine; format: ADME, organism-based; details: in vivo, 0.5 h; in short: as §3
Mus musculus [25] = species: Mus musculus; experiment: Tested for biodistribution of compound at 30 min in mice kidney; format: ADME, organism-based; details: in vivo, 0.5 h; in short: as §3
Mus musculus [26] = species: Mus musculus; experiment: Tested for biodistribution of compound at 30 min in mice liver; format: ADME, organism-based; details: in vivo, 0.5 h; in short: as §3
Mus musculus [27] = species: Mus musculus; experiment: Tested for biodistribution of compound at 30 min in mice muscle; format: ADME, organism-based, Muscle tissue; details: in vivo, 0.5 h; in short: as §3
Mus musculus [28] = species: Mus musculus; experiment: Tested for biodistribution of compound at 30 min in mice stomach; format: ADME, organism-based; details: in vivo, 0.5 h; in short: as §3
Mus musculus [29] = species: Mus musculus; experiment: Tested for biodistribution of compound at 30 min in mice urine; format: ADME, organism-based; details: in vivo, 0.5 h; in short: as §3
Rattus norvegicus [30] = species: Rattus norvegicus; experiment: Tested for biodistribution of compound at 30 min in rat brain; format: ADME, organism-based; details: in vivo, 0.5 h; in short: as §2
Rattus norvegicus [31] = species: Rattus norvegicus; experiment: Tested for biodistribution of compound at 30 min in rat heart; format: ADME, organism-based; details: in vivo, 0.5 h; in short: as §2
Rattus norvegicus [32] = species: Rattus norvegicus; experiment: Tested for biodistribution of compound at 30 min in rat muscle; format: ADME, organism-based, Muscle tissue; details: in vivo, 0.5 h
Rattus norvegicus [33] = species: Rattus norvegicus; experiment: Tested for biodistribution of compound at 30 min in rat s. intestine; format: ADME, organism-based; details: in vivo, 0.5 h
Rattus norvegicus [34] = species: Rattus norvegicus; experiment: Tested for biodistribution of compound at 30 min in rat spleen; format: ADME, organism-based; details: in vivo, 0.5 h

With “[4-methoxythio)phenolato][N,N-bis(2-mercaptoethyl)-N',N'-diethylethylenediamine] oxotechnetium” the Dose/organ (Rattus norvegicus [1]) was 4.8%, the Dose/organ (Rattus norvegicus [2]) was 0.46% and the Dose/organ (Rattus norvegicus [3]) was 0.15%. It also gave a Dose/organ (Rattus norvegicus [4]) of 1.05%, a Dose/organ (Rattus norvegicus [5]) of 10.6% and a Dose/organ (Rattus norvegicus [6]) of 8.15%. The Dose/organ (Rattus norvegicus [7]) was 18.89%, the Dose/organ (Rattus norvegicus [8]) was 1.45% and the Dose/organ (Rattus norvegicus [9]) was 0.64%. It also gave a Dose/organ (Rattus norvegicus [10]) of 19.32%, a Dose/organ (Rattus norvegicus [11]) of 0.58% and a Dose/organ (Rattus norvegicus [12]) of 2.18%. For the same substance, the Dose/organ (Mus musculus [13]) was 1.21%, the Dose/organ (Mus musculus [14]) was 1.54% and the Dose/organ (Mus musculus [15]) was 1.59%. The Dose/organ (Mus musculus [16]) was 35.12%, the Dose/organ (Mus musculus [17]) was 6.86% and the Dose/organ (Mus musculus [18]) was 0.21%. The Dose/organ (Mus musculus [19]) was 2.34%, the Dose/organ (Rattus norvegicus [20]) was 24.09% and the Dose/organ (Rattus norvegicus [21]) was 6.34%. For the same substance, the Dose/organ (Mus musculus [22]) was 1.29%, the Dose/organ (Mus musculus [23]) was 0.19% and the Dose/organ (Mus musculus [24]) was 18.99%. It also gave a Dose/organ (Mus musculus [25]) of 2.19%, a Dose/organ (Mus musculus [26]) of 25.58% and a Dose/organ (Mus musculus [27]) of 8.18%. It also gave a Dose/organ (Mus musculus [28]) of 1.24%, a Dose/organ (Mus musculus [29]) of 5.06% and a Dose/organ (Rattus norvegicus [30]) of 0.53%. It also gave a Dose/organ (Rattus norvegicus [31]) of 0.17%, a Dose/organ (Rattus norvegicus [32]) of 16.52% and a Dose/organ (Rattus norvegicus [33]) of 7.55%. The Dose/organ (Rattus norvegicus [34]) was 0.3%.
